Measured values from ChEMBL document CHEMBL1158585, “Oploxynes A and B, polyacetylenes from the stems of Oplopanax elatus” (J Nat Prod, 2010).
Calls of active or inactive are those of the source. No cut-off for these calls is given here.

Tests used:
RAW264.7 [1] = test: Antiinflammatory activity in lipopolysaccharide-induced mouse RAW264.7 cells assessed as inhibition of nitric oxide production after 20 to 24 hrs by Griess method; format: functional, cell-based
In short: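 RAW264.7 cells seeded at 1 × 10⁵ cells/well and left 6 h to attach, then given phenol red-free medium with 1 µg/mL E. coli LPS (strain 055:B5), with or without compound, for 20-24 h. Compounds were serially diluted. Supernatant nitrite read by Griess reagent, absorbance at 540 nm, against a NaNO₂ standard curve. Control got 0.5% (v/v) DMSO. Triplicate wells.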

RAW264.7 [2] = test: Antiinflammatory activity in lipopolysaccharide-induced mouse RAW264.7 cells assessed as inhibition of prostaglandin E2 production after 20 to 24 hrs; format: functional, cell-based
In short: (§1)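 PGE₂ made from endogenous arachidonic acid was measured with a commercial PGE₂ parameter assay kit, following the manufacturer's protocol.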

RAW264.7 [3] = test: Cytotoxicity in mouse RAW264.7 cells; format: cell-based
RAW264.7 [4] = test: Antiinflammatory activity in lipopolysaccharide-induced mouse RAW264.7 cells assessed as inhibition of nitric oxide production at 8 uM after 24 hrs by Griess method; format: functional, cell-based
In short: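 RAW264.7 cells seeded at 1 × 10⁵ cells/well and left 6 h to attach, then exposed to compound at 8 µM for 24 h in phenol red-free medium with 1 µg/mL E. coli LPS (strain 055:B5). Supernatant nitrite read by Griess reagent at 540 nm against a NaNO₂ standard curve. Control got 0.5% (v/v) DMSO. Triplicate wells.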

RAW264.7 [5] = test: Antiinflammatory activity in lipopolysaccharide-induced mouse RAW264.7 cells assessed as inhibition of prostaglandin E2 production at 8 uM after 24 hrs; format: functional, cell-based; in short: as §1

SMILES | IC50 (RAW264.7 [1]) | IC50 (RAW264.7 [2]) | IC50 (RAW264.7 [3]) | inhibition (RAW264.7 [4]) | inhibition (RAW264.7 [5])
CCCCCCC/C=C\[C@H](O)C#CC#C[C@@H](O)CC [OPLOPANDIOL] | 2.72 µM | 2.99 µM | > 40 µM | Active | Active
C=CC(O)C#CC#C[C@@H](O)/C=C\CCCCCCC (mixture of isomers) | 1.28 µM | 1.54 µM | 3.77 µM | – | –
CCCCCCC[C@@H]1O[C@@H]1[C@H](O)C#CC#C[C@@H](O)CC [OPLOXYNE A] | 1.98 µM | 3.08 µM | > 40 µM | Active | Active
CCCCCCC[C@@H](OC)[C@H](O)[C@H](O)C#CC#C[C@@H](O)CC [OPLOXYNE B] | > 40 µM | > 40 µM | > 40 µM | – | –
